Bioassay records: PubChem, Johns Hopkins Ion Channel Center
Hits are enriched below; roughly 2.3% of the tested compounds scored in any of these assays.
TRPC4 block: inhibitors of mouse TRPC4 channel, primary screen, Fluo4 calcium, HEK293 TRPC4beta/mu-opioid cells; Short transient receptor potential channel 4 (Mus musculus), Q9QUQ5; DAMGO-evoked Fluo4 calcium flux; active compounds read low; B-score at 10 µM; 300,000 compounds, 0.39% hits; AID 2247, 2010;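 active = B-score over 3 SD under the library average, no early fluorescence shift, positive overall ratio signal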
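Signal: kinetic Fluo4 fluorescence imaging of calcium influx. Material: stable TRPC4beta/mu-opioid receptor HEK293 cells. Probe or stimulus: DAMGO in two steps, submaximal then maximal.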
TRPC4 PAM: positive allosteric modulators of TRPC4, primary screen, cell-based, mouse TRPC4beta, HEK293 mu-opioid, Fluo-4 calcium; Short transient receptor potential channel 4 (Mus musculus), Q9QUQ5; DAMGO EC20, Fluo-4 Ca2+ flux; active compounds read high; B-score at 10 µM; 310,000 compounds, 0.42% hits;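 active = B-score of calcium response area above 5 SD of library B-scores, with initial fluorescence ratio within 5 SD of library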;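 also: B-score of integrated fluorescence ratio over time as area under calcium response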
TRPC6 inh: mouse TRPC6 channel inhibitors, primary screen, cell-based, HEK293, membrane potential dye | Short transient receptor potential channel 6 (Mus musculus), Q61143 | AID 2553, 2010 | ACh-evoked depolarization; active compounds read low | 310,000 compounds, 1.1% hits | B-score at 10 µM;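 active = B-score under library mean minus 3 SD, initial fluorescence not abnormally high, positive integrated signal ratio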;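 also: B-score derived from integrated fluorescence ratio over the kinetic read; more negative B-score means stronger inhibition of depolarization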
Target sequence (Q61143 whole entry, looked up): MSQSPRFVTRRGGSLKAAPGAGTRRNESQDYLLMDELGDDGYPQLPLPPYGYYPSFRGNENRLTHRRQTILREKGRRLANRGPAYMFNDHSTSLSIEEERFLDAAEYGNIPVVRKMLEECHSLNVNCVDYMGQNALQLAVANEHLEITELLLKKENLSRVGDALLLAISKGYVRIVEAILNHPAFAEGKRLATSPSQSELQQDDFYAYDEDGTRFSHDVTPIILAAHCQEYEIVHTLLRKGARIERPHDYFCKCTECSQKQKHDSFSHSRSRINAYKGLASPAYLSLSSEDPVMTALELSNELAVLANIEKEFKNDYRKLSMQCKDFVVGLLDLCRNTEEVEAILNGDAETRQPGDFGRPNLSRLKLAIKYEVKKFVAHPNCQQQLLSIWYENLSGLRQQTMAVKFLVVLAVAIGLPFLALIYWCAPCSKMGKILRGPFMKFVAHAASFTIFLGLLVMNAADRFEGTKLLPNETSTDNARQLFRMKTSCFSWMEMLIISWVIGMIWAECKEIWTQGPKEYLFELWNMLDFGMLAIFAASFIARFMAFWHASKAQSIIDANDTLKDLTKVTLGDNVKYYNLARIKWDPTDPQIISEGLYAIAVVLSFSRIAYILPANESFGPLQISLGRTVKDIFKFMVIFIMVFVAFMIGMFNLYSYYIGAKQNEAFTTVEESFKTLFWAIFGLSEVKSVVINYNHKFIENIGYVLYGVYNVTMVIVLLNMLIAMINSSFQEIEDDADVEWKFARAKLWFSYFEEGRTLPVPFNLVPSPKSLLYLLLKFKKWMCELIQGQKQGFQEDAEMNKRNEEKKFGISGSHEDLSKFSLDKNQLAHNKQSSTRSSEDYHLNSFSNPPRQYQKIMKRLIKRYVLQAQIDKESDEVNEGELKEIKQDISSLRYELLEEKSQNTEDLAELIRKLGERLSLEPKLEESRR
TRPC6 activator: mouse TRPC6 channel activators, primary screen, cell-based, HEK293, membrane potential dye. AID 2550, 2010. HEK293-TRPC6 membrane potential dye fluorescence; active compounds read high. 310,000 compounds, 0.13% hits. B-score at 10 µM. Short transient receptor potential channel 6 (Mus musculus), Q61143;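 active = B-score of the integrated fluorescence ratio above library mean plus 3 SD, and starting fluorescence ratio within library mean plus 5 SD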;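 also: higher score means more depolarization so channel activation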
TRPC4 agonist: activators of mouse TRPC4 channel, primary screen, Fluo4 calcium, HEK293 TRPC4beta/mu-opioid cells; Short transient receptor potential channel 4 (Mus musculus), Q9QUQ5; Fluo4 calcium fluorescence; active compounds read high; B-score at 10 µM; 310,000 compounds, 0.49% hits; AID 2237, 2010;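 active = B-score above 5 SD of library B-scores, and initial fluorescence ratio not above library mean plus 5 SD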;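 also: positive B-score marks a calcium rise read as TRPC4 activation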
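Assay system: HEK293 stable line with TRPC4beta plus mu-opioid receptor. Times: dye 45 min RT, read 110 s. Measured by: kinetic Fluo4 calcium fluorescence. Measure: B score of integrated ratio. Controls: assay buffer as low control, maximal DAMGO as high control.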
TRPC4 spec 2: mouse TRPC4 off-target activity of TRPC6 inhibitors, second screen | inhibition, % at 10 µM | 920 compounds, 42% hits | shares compounds with TRPC6 inh | AID 2776 | HEK293 TRPC4/MOR, membrane potential dye fluorescence; channel activated by saturating DAMGO dose;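 active = compounds whose fluorescence signal differed from control wells by over 3 SD, either direction, in both duplicate plates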
TRPC4 spec: mouse TRPC4 modulation by TRPC6 hits, confirmation, selectivity assay for TRPC6 inhibitor project, cell-based, HEK293 TRPC4/mu-opioid, membrane potential dye; 920 compounds, 61% hits; shares compounds with TRPC6 inh; activity change, negative = inhibition, % at 10 µM; AID 2777, 2010; membrane potential fluorescence;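 active = rise or fall in signal beyond 3 SD of buffer-only wells in both replicate plates, either sign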;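 also: integrated kinetic ratio of fluorescence range over baseline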
HEK293 MPD ctr 2-1: nonspecific membrane potential effects, parental HEK293, confirmation, counter-screen for TRPC6 inhibitor project, cell-based, second counter screen | shares compounds with TRPC6 inh | parental HEK293 membrane potential dye fluorescence; maximal acetylcholine challenge after compound addition | signal change vs control, % at 10 µM | 920 compounds, 31% hits;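 active = membrane potential signal moving either way by over 3 SD of the maximum-effect control, in both duplicate plates, meaning non-specific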
HEK293 MPD ctr-1: membrane potential modulation in parental HEK293, confirmation, counter-screen for TRPC6 inhibitor project, cell-based | shares compounds with TRPC6 inh | parental HEK293 membrane potential dye fluorescence | membrane potential signal change, % at 10 µM | 920 compounds, 60% hits | AID 2780, 2010;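 active = membrane potential signal shifting up or down by more than 3 SD of buffer-only wells, on both duplicate plates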
HEK293 MPD ctr-2: parental HEK293 membrane potential modulation, confirmation, counter-screen for TRPC6 modulator project, cell-based; shares compounds with TRPC6 inh; membrane potential dye fluorescence; membrane potential signal change, % at 10 µM; 2,400 compounds, 51% hits;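 active = membrane potential signal moves up or down beyond 5 SD from buffer-only wells, on both duplicate plates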
HEK293 MPD ctr 2-2: second counter-screen for TRPC6 modulators: effect in parental HEK293 cells. shares compounds with TRPC6 inh. membrane potential dye fluorescence; after compound, maximal acetylcholine stimulation. inhibition, % at 10 µM. 2,400 compounds, 14% hits. AID 488926;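 active = membrane potential signal drops by more than 5 SD from the mean control signal, in both duplicate plates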;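 also: plate controls were acetylcholine ECmax control wells for no effect and buffer only wells for full effect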
TRPC4/MOR mod: TRPC4 modulation by TRPC6 hit compounds, confirmation, selectivity assay for TRPC6 modulator project, cell-based, HEK293 TRPC4/mu-opioid, membrane potential dye, mouse; shares compounds with TRPC6 inh; membrane potential fluorescence; percent change from control (negative = decrease, positive = increase), % at 10 µM; 2,400 compounds, 69% hits; AID 488927, 2010;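 active = membrane potential signal moved up or down beyond 5 SD of buffer control wells, in both duplicate plates, actives on both sides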;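 also: plate controls were assay buffer wells for no effect and DAMGO maximal-effect wells for full effect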
TRPC4 ctr inh 2: second selectivity test of TRPC6 modulators against mouse TRPC4; 2,400 compounds, 55% hits; inhibition, % at 10 µM; HEK293 TRPC4/mu-opioid, membrane potential dye fluorescence; stimulated with maximal-effect DAMGO; shares compounds with TRPC6 inh;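 active = drop in membrane potential signal beyond 5 SD of the control wells in both duplicate plates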;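 also: TRPC4 counter screen for TRPC6 hits run under conditions tuned for TRPC6 not TRPC4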
TRPC6 block conf: mouse TRPC6 channel inhibitors, confirmation, HEK293 cells, membrane potential dye, duplicate; inhibition, % at 10 µM; 3,300 compounds, 43% hits; shares compounds with TRPC6 inh; ACh-evoked depolarization;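 active = fluorescence ratio falls more than 5 SD below the full-stimulation control mean, in both duplicate runs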;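 also: integrated fluorescence ratio of peak minus minimum over baseline after agonist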
TRPC6 act confirm: mouse TRPC6 channel activators, confirmation, HEK293 cells, membrane potential dye, duplicate; 2,800 compounds, 11% hits; HEK293-TRPC6 membrane potential dye fluorescence, FDSS; activation, % at 10 µM; shares compounds with TRPC6 inh;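 active = ratio signal rise beyond 5 SD above unstimulated control wells' mean, seen in both duplicate runs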;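 also: plate controls were buffer EC0 wells for no effect and acetylcholine ECmax response for full effect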
Starred values were filed as active, the others as inactive; i = inactive; . = not tested or not shown.

SMILES	TRPC4 block	TRPC4 PAM	TRPC6 inh	TRPC6 activator	TRPC4 agonist	HEK293 MPD ctr-2	HEK293 MPD ctr 2-2	TRPC4/MOR mod	TRPC4 ctr inh 2	TRPC6 block conf	TRPC6 act confirm	others
COc1ccc(CNCc2ccc3c(c2)OCO3)c(OC)c1OC	i	i	i	i	i	.	.	.	.	.	.
CCOC(=O)C1=C(c2ccccc2)N(C)C(=O)NC1c1ccc(O)c(OC)c1 (stereo not given)	i	i	-9.18*	i	i	.	.	.	.	i	i	TRPC4 spec 2=i;TRPC4 spec=0.0%*;HEK293 MPD ctr 2-1=i;HEK293 MPD ctr-1=0.0%*
CCCCCCCCCCOC(=O)C[N+](C)(C)C/C=C(/C)Cl	i	i	-5.31*	i	i	134.0%*	i	29.5%*	41.5%*	63.5%*	.
Cc1ccc2nc(N(CCCN(C)C)C(=O)c3ccco3)sc2c1	i	i	-7.1*	i	i	.	.	.	.	78.4%*	i	TRPC4 spec 2=34.0%*;TRPC4 spec=-19.8%*;HEK293 MPD ctr 2-1=i;HEK293 MPD ctr-1=-146.0%*
Cc1cccc(NS(=O)(=O)c2cccc(C(=O)N3CCN(S(=O)(=O)c4ccccc4)CC3)c2)c1	i	i	-13.1*	12.8*	i	i	i	i	i	110.5%*	132.0%*
COc1cccc(CN2CCNC(=O)C2CC(=O)N(C)C2CCCCC2)c1 (stereo not given)	i	i	i	i	i	.	.	.	.	.	.
COC(=O)/C=C1/SC(=NC(=O)c2ccccc2)NC1=O	i	i	i	i	i	.	.	.	.	.	.
Cc1cc([N+](=O)[O-])ccc1NC(=O)CSc1nncn1-c1ccccn1	i	i	-5.77*	i	i	i	i	i	i	i	i
Cc1cc(NC(=O)CSCC(=O)Nc2ccccc2Oc2ccccc2)no1	i	i	i	i	i	.	.	.	.	.	.
